# Experimental data gathered from unrelated publications.
# Compare with care: the assays were run in different laboratories.
# GRM7: Metabotropic glutamate receptor 7 (GRM7, Homo sapiens, UniProt Q14831)
# PDE4D: 3',5'-cyclic-AMP phosphodiesterase 4D (PDE4D, Homo sapiens, UniProt Q08499)
# F2: Prothrombin (F2, Homo sapiens, UniProt P00734)
# Dihydroorotate dehydrogenase, mitochondrial, putative: Dihydroorotate dehydrogenase, mitochondrial, putative (Plasmodium vivax, UniProt A5K1N1)
# MEP1B: Meprin A subunit beta (MEP1B, Homo sapiens, UniProt Q16820)
# HDAC6: Protein deacetylase HDAC6 (HDAC6, Homo sapiens, UniProt Q9UBN7)
# CDK7 with cyclin H: Cyclin-dependent kinase 7, with cyclin H (CDK7, Homo sapiens, UniProt P50613)
# KCNK9: Potassium channel subfamily K member 9 (KCNK9, Homo sapiens, UniProt Q9NPC2)
SMILES,target,assay,conditions,IC50 [µM]
O=C(N[C@@H](Cc1c[nH]c2ccccc12)C(=O)O)c1ccc(Cl)cc1,"Free fatty acid receptor 3 (FFAR3, Homo sapiens, UniProt O14843)","calcium signal, antagonist",,> 25.1
COc1ccc(-c2nsc(NC(=O)[C@@H]3C[C@H]3C)c2C)cc1,GRM7,"calcium signal, antagonist",,> 12.5
CC(C)n1c(/C=C/C(O)CC(O)CC(=O)O)c(-c2ccc(F)cc2)c2ccccc21 (stereo not drawn),"3-hydroxy-3-methylglutaryl-coenzyme A reductase (HMGCR, Homo sapiens, UniProt P04035)","enzyme activity, inhibitor, absorbance",,0.173
Cc1ccc(-c2ccc(O)cc2)c(C(=C2C=CC(=O)C=C2)c2ccc(O)cc2)c1C#Cc1ccc(O)cc1,PDE4D,"enzyme activity, inhibitor",,0.175
CC(C)(C)n1nc(-c2ccc3nc(OC4CC4)ccc3c2)c(C(N)=O)c1N,"Mitogen-activated protein kinase 1 (MAPK1, Homo sapiens, UniProt P28482)",cell-free assay,,> 10
Cc1nc2ccc(Cl)cc2c(=O)n1NC(=O)CCl,F2,"enzyme activity, inhibitor",,83.9
C[C@@H]1O[C@H](OP(=O)(O)OP(=O)(O)OC[C@H]2O[C@@H](n3cnc4c(=O)[nH]c(N)nc43)[C@H](O)[C@@H]2O)[C@@H](F)[C@H](O)[C@@H]1O,"Alpha-(1,3)-fucosyltransferase 7 (FUT7, Homo sapiens, UniProt Q11130)",cell-free assay,,~2.5
Cc1nc(Nc2ccc(C)c(Cl)c2)c2c(C)noc2n1,"Dihydroorotate dehydrogenase, mitochondrial, putative","enzyme activity, inhibitor, absorbance",,0.26
COc1cc(/C=N/n2c(C)nc3ccc(Br)cc3c2=O)ccc1OCc1ccc(Cl)cc1,F2,"enzyme activity, inhibitor",,44.9
O=C(CCN(Cc1cccnc1)Cc1ccc2c(c1)OCO2)NO,MEP1B,"enzyme activity, inhibitor",,9.65
COc1ccc(-c2noc(-c3cc(Cl)c(F)cc3-n3cncn3)n2)cc1OC,GRM7,"calcium signal, antagonist",,> 30
N#Cc1nc(NCc2cccc(-c3cn(S(=O)(=O)c4ccccc4)c4ccccc34)c2)c2ncn(CCCO)c2n1,"Cathepsin B-like cysteine protease (Trypanosoma brucei, UniProt Q6R7Z5)","enzyme activity, inhibitor",,> 15
CC(C)=CCC[C@@H](C)c1ccc(C)c(O)c1,"UDP-glucuronosyltransferase 2B7 (UGT2B7, Homo sapiens, UniProt P16662)","enzyme activity, inhibitor",1 h,42.1
COc1ccc2cc(/C=N/n3c(C)nc4ccc(Br)cc4c3=O)ccc2c1,F2,"enzyme activity, inhibitor",,51.9
COc1ccc([C@@H]2CN(C(=O)[C@@H](O)CO)C[C@@]2(C)[C@@H](C)O)cc1OC1CN(c2ccc(C)cn2)C1,PDE4D,"enzyme activity, inhibitor",,0.00014
COc1cc(/C=C2\SC(=O)NC2=O)cc(F)c1OCCNc1nc2c(cnn2C2CCCC2)c(=O)[nH]1,PDE4D,"enzyme activity, inhibitor",,0.765
Cc1nc2ccccc2c(=O)n1NC(=O)CSc1nc2ccccc2c(=O)n1-c1ccccc1,F2,"enzyme activity, inhibitor",,5.01
Cc1nc2ccccc2n1Cc1cc(F)c(C(=O)NO)c(F)c1,HDAC6,"enzyme activity, inhibitor",,0.946
CC/C=C\C/C=C\C/C=C\C/C=C\C/C=C\CCCC(=O)O,"DNA-directed DNA polymerase (Enterobacteria phage T4, UniProt P04415)","enzyme activity, inhibitor",,> 100
COc1ccc(C2=NN(C3CCCCCC3)C(=O)[C@@H]3CC=CC[C@H]23)cc1-c1ccc(C(=O)NCC(N)=O)cc1 (relative stereo),PDE4D,"enzyme activity, inhibitor",,0.251
CN1CCN(c2ccc(Nc3ncc4cc(C#N)c(=O)n(C5CCCC5)c4n3)cc2)CC1,"Dual specificity protein kinase TTK (TTK, Homo sapiens, UniProt P33981)","enzyme activity, inhibitor",,0.0668
O=C(CCN(Cc1ccc2c(c1)OCO2)Cc1ccc(Cl)cc1F)NO,MEP1B,"enzyme activity, inhibitor",,0.96
CN(C)C/C=C/C(=O)Nc1ccc(C(=O)N2CC[C@@H](Nc3ncc(Cl)c(-c4c[nH]c5ccccc45)n3)C2)cc1,CDK7 with cyclin H,"enzyme activity, inhibitor, FRET",,0.00633
CNCCCOc1cc2nc(N3CCCN(C)CC3)nc(NC3CCN(C)CC3)c2cc1OC,"Histone-lysine N-methyltransferase EHMT2 (EHMT2, Homo sapiens, UniProt Q96KQ7)","enzyme activity, inhibitor",,0.045
COCCOC(=O)C1=C(C)NC(C)=C(C(=O)OC(C)C)C1c1cccc([N+](=O)[O-])c1 (stereo not drawn),"Potassium channel subfamily K member 18 (KCNK18, Homo sapiens, UniProt Q7Z418)","ion flux, inhibitor",,17.5
CCCC[C@H](NC(=O)[C@H](C)c1c(C)[nH]c2ccc(O)cc12)c1ncc(-c2cc3ccccc3nc2OC)[nH]1,HDAC6,"enzyme activity, inhibitor",,> 45
Cc1nc2ccc(Br)cc2c(=O)n1/N=C/c1ccc(C(=O)O)cc1,F2,"enzyme activity, inhibitor",,48.6
C=CC(=O)Nc1ccc(N2CCC[C@@H](Nc3ncc(Cl)c(-c4c[nH]c5ccccc45)n3)C2)cc1C,CDK7 with cyclin H,"enzyme activity, inhibitor, FRET",,0.197
O=C(CCN(Cc1ccncc1)Cc1ccc2c(c1)OCO2)NO,MEP1B,"enzyme activity, inhibitor",,8.18
CCCON(Cc1ccc(C(=O)NO)cc1)C(=O)Nc1ccccc1,HDAC6,"enzyme activity, inhibitor, fluorescence",,0.02
COc1c(C(=O)/C=C(\O)c2ccccc2)ccc2occc12,CDK7 with cyclin H,"enzyme activity, inhibitor, ADP detection",,> 100
CC#Cc1cncc(-c2ccc3c(c2)[C@@]2(N=C(C)C(N)=N2)[C@]2(CC[C@H](OC)CC2)C3)c1,"Cathepsin D (CTSD, Homo sapiens, UniProt P07339)","enzyme activity, inhibitor",,16.1
Cc1nc2ccccc2n1Cc1nc(C(=O)NO)co1,HDAC6,"enzyme activity, inhibitor",,3.71
O=C(Nc1cccnc1)N1CCC(Cc2cccc(Oc3ccc(C(F)(F)F)cn3)c2)CC1,"Liver carboxylesterase 1 (CES1, Homo sapiens, UniProt P23141)","enzyme activity, inhibitor",,> 10
COc1ccc2c(Oc3ccc4c(C(=O)Nc5ccccc5N)cccc4c3)ccnc2c1,"Potassium/sodium hyperpolarization-activated cyclic nucleotide-gated channel 4 (HCN4, Homo sapiens, UniProt Q9Y3Q4)","ion current, inhibitor",,> 10
CC(C)C[C@H](NC(=O)[C@H]1O[C@@H]1C(=O)O)C(=O)NCCCCN=C(N)N,"Calpain-1 catalytic subunit (CAPN1, Homo sapiens, UniProt P07384)","enzyme activity, inhibitor",,0.0309
Cc1nc(NC2CCc3cc(Cl)ccc3C2)c2c(C)noc2n1 (stereo not drawn),"Dihydroorotate dehydrogenase, mitochondrial, putative","enzyme activity, inhibitor, absorbance",,0.058
COC(=O)C1=C(C)NC(C)=C(C(=O)OCCN(C)Cc2ccccc2)C1c1cccc([N+](=O)[O-])c1 (stereo not drawn),KCNK9,"ion flux, inhibitor",,> 30
O=c1cc(-c2ccccc2)oc2c1ccc1ccccc12,CDK7 with cyclin H,"enzyme activity, inhibitor, ADP detection",,> 100
Nc1ccc(-c2ccncc2)cc1NC(=O)N1CCCC1,HDAC6,"enzyme activity, inhibitor",,> 33.3
CCOC(=O)C1=C(C)NC(C)=C(C(=O)OC)C1c1cccc([N+](=O)[O-])c1 (stereo not drawn),KCNK9,"ion flux, inhibitor",,> 30
COc1ccc(-c2noc(-c3cc(Cl)ccc3-n3cncn3)n2)c(F)c1OC,GRM7,"calcium signal, antagonist",,> 30
